Bioassay records from PubChem.
TMEM16A act – mouse TMEM16A channel activation, primary screen; Q8BHY3; HEK293 TMEM16A/YFP-H148Q/I152L, iodide quench fluorescence; active compounds read low; B-score at 10 µM; hit rate 0.3% among 340,000; AID 623877;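 active = fluorescence-ratio B-score plate-corrected deviation score at least 3 library SD below zero, with starting fluorescence score within 5 deviations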;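 note: channel opened by trigger with iodide after compound preincubation; score built on the fluorescence ratio of max minus min over baseline; more negative score means more quench and so TMEM16A activation or potentiation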
XBP1 UPR activ – activators of adaptive arm of unfolded protein response (XBP1); hit rate 0.33% among 330,000; CHO-XBP1 luciferase reporter, IRE1-XBP1 UPR activation, luminescence; percent of tunicamycin response, DMSO as zero; activation, % at 20 µM;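 active = versus positive control, 20 µM dose yields 30% or more activation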;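 note: 100% = tunicamycin at 10 µg/mL and 0% = DMSO only wells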
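Material: CHO cell line with stable XBP1 luciferase reporter; schedule: 16-18 h cell attachment at 37 °C, then 6 h compound exposure; signal: glow luminescence from Steady-Glo reagent; medium: serum-containing F12 medium, 10% FBS; benchmarks: tunicamycin 10 µg/mL and vehicle-only wells; read-out: percent activation relative to tunicamycin reference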
CHOP UPR activ – apoptotic UPR (CHOP) activation; CHO-CHOP luciferase reporter, luminescence; percent of tunicamycin response over DMSO baseline; activation, % at 10 µM; hit rate 0.34% among 330,000; AID 449763;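 active = at 10 µM dose, activation of 40% or more, normalized to positive control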;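 note: 100% = tunicamycin at 10 µg/mL and 0% = DMSO alone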
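Assay system: CHO-CHOP cells, stable luciferase reporter of PERK-eIF2a-CHOP signalling / Buffer or medium: F12 plus 10% serum / Compound dosing: one dose, 10 µM in 0.5% DMSO / Times: 6 h compound treatment, 37 °C / Technique: luciferase luminescence / Read-out: % reporter activation, DMSO baseline versus tunicamycin full activation / Benchmarks: tunicamycin and DMSO controls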
ANO1 block – mouse TMEM16A channel inhibition, primary screen; HEK293 TMEM16A/YFP iodide influx fluorescence, ionomycin; normalized B-score (activity score, 25-100; higher = stronger inhibition) at 10 µM; hit rate 1.2% among 310,000; AID 588511;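 active = ratio plate-corrected score three or more library SD toward inhibition, starting fluorescence score within five deviations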;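 note: score derived from kinetic fluorescence span divided by baseline fluorescence per well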
Hep lipid drop – hepatic lipid droplet formation modulation; hit rate 0.4% among 240,000; AID 1656; AML12 mouse hepatocytes, oleate lipid droplets, BODIPY imaging; inhibition, % at 6.5 µM;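 active = lipid droplet intensity inhibited by at least 50%, with more than 500 cells counted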
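Technique: fluorescence imaging, 20x objective, two fields per well / Assay system: AML12 hepatocytes (mouse) / Measure: % inhibition of lipid droplet signal / Doses: 6.5 µM single-point dosing / Incubation: overnight exposure / Reagent: 100 µM oleic acid challenge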
CHOP inhibitor – inhibitors of CHOP induction in ER stress response | CHO-K1 CHOP-promoter luciferase, tunicamycin-induced, 15-18 h | inhibition, % at 10 µM | hit rate 3.8% among 220,000;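 active = compounds that reduced the stress-induced luciferase reporter signal by more than about 70% of percent inhibition, limit read from the data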;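 note: 0% = tunicamycin plus vehicle and 100% = wells without tunicamycin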
Starred values were filed as active, the others as inactive; i = inactive; · = no result shown. Most compounds without a hit are left out; they make up all but 4.2% or so of the library.

SMILES	TMEM16A act	XBP1 UPR activ	CHOP UPR activ	ANO1 block	Hep lipid drop	CHOP inhibitor
COc1ccccc1N(C(=O)CNC(=O)c1ccco1)C(C(=O)NCC1CCCO1)c1ccccc1 (stereo not given)	i	-3.6	-0.4	i	-3.6	·
CSc1nsc(/C=C/Nc2ccc(C)c(C)c2)c1C#N	i	5.8	3.4	i	2.2	87.0*
O=C(c1cc2c(s1)CCCC2)N1CCN(S(=O)(=O)c2ccccc2)CC1	i	1.0	1.2	i	·	·
CCc1c(O)nc(SC2CC(=O)N(c3ccccc3)C2=O)[nH]c1=O (stereo not given)	-29.4*	-6.8	-1.8	i	·	12.8
C#Cc1cccc(NC(=O)c2ccc3c(c2)C(=O)N(Cc2cccnc2)C3=O)c1	i	-3.8	4.8	i	-15.7	·
O=C(CSc1nnnn1-c1ccc(F)cc1)Nc1nc2ccccc2s1	i	1.8	0.4	i	·	70.2*
COc1ccc(C2CC(O)(c3ccccc3)Oc3cc(OC)ccc32)cc1 (stereo not given)	i	0.5	4.5	i	10.4	92.0*
O=C1N(c2ccccc2)C[C@@H]2C[C@@H](c3cc4ccccc4o3)N3CCC[C@@]123	i	-2.5	-4.5	·	1.7	103.3*
CCOC(=O)C1C(=O)NC(C(=O)OCC)(C(=O)OCC)C1CC (stereo not given)	i	·	·	·	·	·
Nc1c2c(nc3sc4c(c13)CCCCC4)CCCCC2	i	1.6	3.4	25*	-8.5	26.0
O=C1c2cccc3c(N4CCCCC4)ccc(c23)C(=O)N1c1cccc(O)c1	i	-3.5	3.5	i	-0.5	72.1*
Cc1onc(-c2c(Cl)cccc2Cl)c1C(=O)n1nnc2ccccc21	·	-3.0	3.1	i	0.3	95.7*
OC(CN(c1ccccc1)c1ccccc1)Cn1cnc2ccccc21 (stereo not given)	i	-1.5	0.0	i	-6.9	92.2*
O=[N+]([O-])c1ccc2c(c1)N([O-])C1(CCCCC1)[N+]2=O	i	·	·	·	5.3	95.3*
CCCCNC(=O)CCn1c(=O)c2ccccc2n(Cc2ccc(Cl)cc2)c1=O	i	4.3	0.2	i	-2.9	87.4*
CCCCCCN(C(=O)CCCCCN1C(=O)NC(c2ccccc2)C(C(=O)OCc2ccccc2)=C1C)C(C(=O)NCCCC)c1ccc(OCC(=O)OC)c(C(=O)OC)c1 (stereo not given)	·	·	·	·	52.2*	-3.3
O=C(COc1ccccc1)Nc1cccc(-c2nc3cc4ccccc4cc3[nH]2)c1	i	19.2	11.4	i	·	70.7*
Cc1cc(-c2nnc(SCC(=O)Nc3nc(-c4ccccc4)cs3)o2)no1	i	-1.4	2.6	i	0.2	-5.6
CC1=C(C(=O)Nc2ccccn2)C(c2ccc(Cl)cc2Cl)NC(=S)N1 (stereo not given)	i	0.1	1.7	i	2.8	13.0
CC(C)n1nc(C(=O)OCC(=O)c2c[nH]c3ccccc23)c2ccccc2c1=O	i	4.3	1.0	i	-1.2	80.5*
O=C(NCc1ccccc1F)C(c1ccccc1)c1ccccc1	i	-1.2	0.2	i	-22.2	·
Cc1ccc(NS(=O)(=O)c2ccc(NC(=O)c3cccs3)cc2)cc1	i	-4.4	-2.0	i	·	77.3*
CC(NC(=O)c1ccccc1F)c1nnc(SCC(=O)Nc2nnc(C3CC3)s2)n1C (stereo not given)	i	-3.0	-0.8	i	·	·
C=C(C(=O)c1ccccc1)C(CC(=O)c1ccccc1)c1ccccc1 (stereo not given)	i	-1.1	32.8	100*	-54.3	-31.2
CC1(C)Cc2c(cnn2-c2ccccc2)-c2c1c1ccccc1n2CC(O)CBr (stereo not given)	i	-4.5	2.6	i	·	95.4*
SMILES	TMEM16A act	XBP1 UPR activ	CHOP UPR activ	ANO1 block	Hep lipid drop	CHOP inhibitor
CC(=O)C1=C(c2ccccc2)NC(=O)NC1c1ccc(O)c(Cl)c1 (stereo not given)	i	4.0	1.0	i	4.8	·
O=[N+]([O-])c1cccc(N=Nc2ccc(O)cc2O)c1	i	·	·	·	·	·
N#Cc1nc(-c2ccc(F)cc2)oc1NCc1cccc2c1OCO2	i	0.7	0.2	i	2.9	84.1*
Cc1ccc(-c2nnn(CC(=O)Nc3cccc4c3CCCC4)n2)o1	i	0.6	0.0	i	·	80.7*
CC1CCc2sc3ncnc(N4CCN(C)CC4)c3c2C1 (stereo not given)	i	-3.1	1.0	·	·	·
COc1ccc(-c2noc(CCC(=O)N3CCN(c4ccccc4Br)CC3)n2)cc1	·	1.1	0.5	·	·	·
COc1ccc(-c2cc(C(=O)N3CCc4ccccc4C3)no2)cc1OC	-6.36*	-1.1	-0.7	i	·	36.1
Cc1ccc(S(=O)(=O)N(C)c2ccc(OC(C)C(=O)N3CCCC3)cc2)cc1C (stereo not given)	i	0.5	-0.1	i	·	·
COc1ccc(N/C=C2\CCc3ccccc3C2=O)cc1	i	-11.0	-4.7	i	25.7	82.5*
C=C(C)COc1ccc(-c2nc(N)ncc2-c2ccc(OC)cc2)c(O)c1	·	·	·	·	5.7	102.8*
CCOC(=O)c1nnc(-c2ccc(C)cc2)nc1N1CCSCC1	i	-0.4	1.2	i	-1.3	41.4
Cc1cc(C(=O)N/N=C/c2ccc([N+](=O)[O-])cc2)c2ccccc2n1	i	-2.2	-1.2	i	-22.9	-8.9
O=C(C1CC1)N1CCc2cc(S(=O)(=O)NCCCN3CCCCC3)ccc21	i	-6.0	-2.7	i	-10.1	·
COc1ccc(CN2CCNC(=O)C2CC(=O)NCCC2=CCCCC2)cc1OC (stereo not given)	i	0.2	0.9	i	5.0	8.7
CCCCN(CC)C(=O)Cn1cnc2ccc(S(=O)(=O)N3CCC(C)CC3)cc2c1=O	i	-0.7	0.4	i	3.0	38.3
O=C(COc1ccccc1)Nc1cccc(-c2nn[nH]n2)c1	i	-2.5	-0.9	i	-18.2	·
Cc1ccccc1/C=c1\s/c(=C\C(=O)C(C)(C)C)[nH]c1=O	i	0.2	0.6	i	8.6	81.8*
CCCCCCSC1=C(C#N)C(c2ccccc2)CC(=O)N1 (stereo not given)	i	-0.4	0.5	i	4.2	77.4*
NC(=O)c1ccc(NC(=O)CCc2nc3ccccc3s2)cc1	i	5.7	0.2	i	21.5	-0.4
CCOC(=O)CCSc1nc(C)cc(C(F)(F)F)c1C#N	i	-1.7	-0.1	i	-0.6	2.3
CCC(C)(C)NC(=O)C(c1ccc(OC)cc1)N(C(=O)CCC(=O)Nc1cc(C)on1)C1CC1 (stereo not given)	i	-5.6	-1.2	i	7.6	·
CCN(CC)C(=O)c1ccc(S(=O)(=O)N2CCC(c3nc4ccccc4s3)CC2)cc1	i	-2.2	3.0	i	-17.2	73.5*
